Experimental data as given in publication PMC10616755 (RSC Advances, 2023).
Read-outs that look alike come from different tables or passages of the source.

What was measured:
MCF-7 [1] = assay: MTT cytotoxicity assay, MCF-7; assay type: cell-based, human; settings: for Cytotoxicity grade MCF-7: grade in words in text; for SI (MCF-7): selectivity index WI-38 vs MCF-7
Outline: (§1)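 MTT viability assay on human HCT-116 and MCF-7 lines. Each test compound was run at 100, 50, 25, 12.5, 6.25, 3.125 and 1.56 μM, with IC50 determined per cell line.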

HCT-116 [2] = assay: MTT cytotoxicity assay, HCT-116; assay type: cell-based, human; settings: for Cytotoxicity grade HCT-116: grade in words in text; for SI (HCT-116): selectivity index WI-38 vs HCT-116
Outline: as §1

WI-38 = assay: MTT cytotoxicity on normal lung fibroblast; assay type: cell-based, human; settings: read-out: Cytotoxicity on WI-38 IC50; normal cell line, MTT assay
HCT-116 [3] = settings: read-out: Cytotoxic activity IC50 HCT-116, cited from earlier work
MCF-7 [4] = settings: read-out: Cytotoxic activity IC50 MCF-7, cited from earlier work
caspase-3 = assay: Active caspase-3 level; assay type: cell-based, human
p53 = assay: Active p53 level; assay type: cell-based, human
[5] = MTT cytotoxicity on normal lung fibroblast; assay type: cell-based, human; settings: human, WI-38 normal lung fibroblast cells
BAX = BAX level; assay type: cell-based; settings: control = 1
BCL2 = BCL2 level; assay type: cell-based; settings: control = 1
VEGFR-2 = VEGFR-2 (Homo sapiens, UniProt P35968); assay: VEGFR-2; assay type: biochemical; settings: VEGFR-2 inhibitory activity IC50
[6] = read-out: Cytotoxic activity IC50 MCF-7, MTT assay
[7] = read-out: Cytotoxic activity IC50 HCT-116, MTT assay
[8] = Homo sapiens, MCF7, read-out: Cytotoxic activity IC50 MCF-7
[9] = Homo sapiens, HCT-116, read-out: Cytotoxic activity IC50 HCT-116
[10] = sorafenib reference value ref 36
[11] = sunitinib reference value ref 34,35

Sequence of VEGFR-2 (P35968 20-1356): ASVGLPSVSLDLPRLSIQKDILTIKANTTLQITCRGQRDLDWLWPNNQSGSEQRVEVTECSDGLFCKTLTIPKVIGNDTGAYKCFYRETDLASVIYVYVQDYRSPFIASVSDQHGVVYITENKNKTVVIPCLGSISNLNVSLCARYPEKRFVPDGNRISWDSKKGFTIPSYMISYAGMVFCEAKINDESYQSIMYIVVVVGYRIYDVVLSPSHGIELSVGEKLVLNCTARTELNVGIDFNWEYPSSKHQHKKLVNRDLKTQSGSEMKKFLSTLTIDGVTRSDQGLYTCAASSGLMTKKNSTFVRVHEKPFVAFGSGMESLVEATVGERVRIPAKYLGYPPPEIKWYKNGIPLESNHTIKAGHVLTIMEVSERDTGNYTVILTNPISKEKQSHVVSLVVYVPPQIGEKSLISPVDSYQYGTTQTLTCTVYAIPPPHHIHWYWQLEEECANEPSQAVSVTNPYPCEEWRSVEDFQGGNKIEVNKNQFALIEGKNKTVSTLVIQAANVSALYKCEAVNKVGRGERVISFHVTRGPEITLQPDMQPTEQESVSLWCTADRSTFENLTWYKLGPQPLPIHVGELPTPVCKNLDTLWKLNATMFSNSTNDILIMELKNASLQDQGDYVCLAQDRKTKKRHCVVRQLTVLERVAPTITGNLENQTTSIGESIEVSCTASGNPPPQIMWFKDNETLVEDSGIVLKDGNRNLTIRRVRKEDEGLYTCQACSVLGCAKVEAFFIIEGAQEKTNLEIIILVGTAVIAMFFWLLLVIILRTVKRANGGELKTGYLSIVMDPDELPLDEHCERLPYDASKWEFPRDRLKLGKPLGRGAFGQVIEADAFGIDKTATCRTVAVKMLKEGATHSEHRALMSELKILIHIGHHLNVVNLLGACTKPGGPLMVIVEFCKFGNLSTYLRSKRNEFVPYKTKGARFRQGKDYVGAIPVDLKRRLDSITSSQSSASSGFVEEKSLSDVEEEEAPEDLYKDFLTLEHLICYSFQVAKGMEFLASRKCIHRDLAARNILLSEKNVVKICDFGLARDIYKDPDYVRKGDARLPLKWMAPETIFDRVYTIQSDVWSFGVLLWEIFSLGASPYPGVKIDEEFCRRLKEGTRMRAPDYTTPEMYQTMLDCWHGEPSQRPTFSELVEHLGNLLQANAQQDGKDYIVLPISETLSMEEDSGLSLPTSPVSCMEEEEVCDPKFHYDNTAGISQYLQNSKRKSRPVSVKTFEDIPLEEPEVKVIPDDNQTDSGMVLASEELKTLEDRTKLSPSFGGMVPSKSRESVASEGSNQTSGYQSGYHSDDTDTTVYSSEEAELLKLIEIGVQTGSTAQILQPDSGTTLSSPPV

2-(2-(3-(6-Chloro-3-oxo-3,4-dihydroquinoxalin-2-yl)propanoyl)hydrazine-1-carbonyl) benzoic acid [Compound 21]
IC50 (MCF-7 [1]; [6]): 41.5 ± 2.5 µM
IC50 (HCT-116 [2]; [7]): 48.2 ± 2.7 µM

Cc1ccc(NC(=O)CCc2nc3cc(Cl)ccc3[nH]c2=O)cc1 [Compound 11, 3-(6-Chloro-1,2-dihydro-2-oxoquinoxalin-3-yl)-N-p-tolylpropanamide]
IC50 (MCF-7 [1]; [8]): 54 ± 3.1 µM
IC50 (HCT-116 [2]; [9]): 61.4 ± 3.4 µM

Cc1ccccc1NC(=O)CCc1nc2cc(Cl)ccc2[nH]c1=O [Compound 13, 3-(6-Chloro-1,2-dihydro-2-oxoquinoxalin-3-yl)-N-o-tolylpropanamide]
IC50 (MCF-7 [1]; [8]): 18.9 ± 1.4 µM
IC50 (HCT-116 [2]; [9]): 22.2 ± 1.9 µM

2,4-Dichloro-N′-(3-(6-chloro-3-oxo-3,4-dihydroquinoxalin-2-yl)-propanoyl) benzohydrazide [Compound 19]
IC50 (WI-38): 71.6 ± 2.8 µM
Cytotoxicity grade MCF-7 (MCF-7 [1]): very strong (1–10 (very strong))
IC50 (MCF-7 [1]; [6]): 5.11 ± 0.8 µM
SI (MCF-7) (MCF-7 [1]): 14.01
Cytotoxicity grade HCT-116 (HCT-116 [2]): very strong (1–10 (very strong))
IC50 (HCT-116 [2]; [7]): 6.18 ± 2.1 µM
SI (HCT-116) (HCT-116 [2]): 11.58

CNC(=O)c1cc(Oc2ccc(NC(=O)Nc3ccc(Cl)c(C(F)(F)F)c3)cc2)ccn1 [Sorafenib]
IC50 (HCT-116 [3]; [10]): 18.6 ± 1.9 µM
IC50 (MCF-7 [4]; [10]): 16 ± 3.6 µM

4-(3-(6-Chloro-1,2-dihydro-2-oxoquinoxalin-3-yl)propaneamido)-4-oxobutanoic acid [Compound 20]
IC50 (WI-38): 93 ± 2.2 µM
IC50 (MCF-7 [1]; [6]): 10.2 ± 3.3 µM
SI (MCF-7) (MCF-7 [1]): 9.15
IC50 (HCT-116 [2]; [7]): 26.4 ± 3.8 µM
SI (HCT-116) (HCT-116 [2]): 3.52

O=C(CCc1nc2cc(Cl)ccc2[nH]c1=O)Nc1ccc(C(=O)O)cc1 [Compound 16, 4-(3-(6-Chloro-1,2-dihydro-2-oxoquinoxalin-3-yl)propanamido)benzoic acid]
IC50 (MCF-7 [1]; [8]): 67.2 ± 3.5 µM
Cytotoxicity grade MCF-7 (MCF-7 [1]): weak (51–100 (weak))
IC50 (HCT-116 [2]; [9]): 75.1 ± 3.6 µM
Cytotoxicity grade HCT-116 (HCT-116 [2]): weak (51–100 (weak))

CCN(CC)CCNC(=O)c1c(C)[nH]c(/C=C2\C(=O)Nc3ccc(F)cc32)c1C [Sunitinib]
Caspase 3 (caspase-3; MCF-7 cells, control 47.88 ± 13.15): 384.53 ± 8.40 pg/mL
Caspase 3 Fld (caspase-3; vs control): 8.031 fold
IC50 (HCT-116 [3]; [11]): 3.42 ± 0.5 µM
IC50 (MCF-7 [4]; [11]): 4.77 ± 0.2 µM
p53 (p53; MCF-7 cells, control 22.19 ± 8.39): 278.34 ± 5.27 pg/mL
p53 Fld (p53; vs control): 12.543 fold

COc1cccc2c1C(=O)c1c(O)c3c(c(O)c1C2=O)C[C@@](O)(C(=O)CO)C[C@@H]3O[C@H]1C[C@H](N)[C@H](O)[C@H](C)O1 [DOX, Doxorubicin, reference compound]
IC50 [5]: 6.72 ± 0.5 µM
IC50 (MCF-7 [1]; [8]): 7.43 ± 0.2 µM
SI (MCF-7) (MCF-7 [1]): 0.9
IC50 (HCT-116 [2]; [9]): 9.27 ± 0.3 µM
SI (HCT-116) (HCT-116 [2]): 0.72

O=C(CCc1nc2cc(Cl)ccc2[nH]c1=O)Nc1ccccc1 [Compound 5, 3-(6-Chloro-1,2-dihydro-2-oxoquinoxalin-3-yl)-N-phenylpropanamide]
IC50 (MCF-7 [1]; [8]): 39 ± 2.4 µM
Cytotoxicity grade MCF-7 (MCF-7 [1]): moderate (21–50 (moderate))
IC50 (HCT-116 [2]; [9]): 45.5 ± 2.7 µM
Cytotoxicity grade HCT-116 (HCT-116 [2]): moderate (21–50 (moderate))

CN[C@@H]1C[C@H]2O[C@@](C)([C@@H]1OC)n1c3ccccc3c3c4c(c5c6ccccc6n2c5c31)C(=O)NC4 [Staurosporine]
BAX fold change (BAX): 7.5517 fold change
BAX fold change (BAX; listed as staurosporine): 7.55 fold change
BCL2 fold change (BCL2): 0.3248 fold change
BCL2 fold change (BCL2; listed as staurosporine): 0.33 fold change

Cc1cccc(NC(=O)CCc2nc3cc(Cl)ccc3[nH]c2=O)c1 [Compound 12, 3-(6-Chloro-1,2-dihydro-2-oxoquinoxalin-3-yl)-N-m-tolylpropanamide]
IC50 (MCF-7 [1]; [8]): 24.6 ± 1.9 µM
IC50 (HCT-116 [2]; [9]): 28.4 ± 2.2 µM

O=C(CCc1nc2cc(Cl)ccc2[nH]c1=O)Nc1ccccc1O [Compound 9, 3-(6-Chloro-1,2-dihydro-2-oxoquinoxalin-3-yl)-N-(2-hydroxyphenyl)propanamide]
IC50 (VEGFR-2): 0.131 µM
IC50 [5]: 86.1 ± 4.1 µM
IC50 (MCF-7 [1]; [8]): 6.92 ± 0.5 µM
SI (MCF-7) (MCF-7 [1]): 12.44
IC50 (HCT-116 [2]; [9]): 7.19 ± 0.7 µM
SI (HCT-116) (HCT-116 [2]): 11.98
